MC4R antag cAMP: MC4R antagonists of cAMP signaling, primary screen, cell-based, TR-FRET, antagonist arm of biased-ligand search; hit rate 0.48% among 360,000; Melanocortin receptor 4 (Homo sapiens), P32245; MC4R-expressing cells, MTII-stimulated cAMP, LANCE TR-FRET; inhibition, % at 6.5 µM; AID 540295, 2011;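 active = inhibition above its plate's cutoff, the mean of tested wells on that plate plus 3 SD, cut at about 29% in these data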
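Material – human MC4R-expressing U2OS cells · Repeats – no replicates · Detection – TR-FRET with Eu-cAMP and labeled anti-cAMP, 671 nm · Times – compound 30 min, challenge 1 h, detection 1 h · Compound – single nominal compound dose of 6.5 µM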
MC4R ag barr: MC4R agonists recruiting beta-arrestin, primary screen, cell-based, luminescence, agonist arm of biased-ligand search; Melanocortin receptor 4 (Homo sapiens), P32245; U2OS MC4R beta-arrestin complementation; percent of melanotan II response, DMSO zero; activation, % at 8.9 µM; hit rate 0.98% among 360,000; AID 540308, 2011;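 active = activation above a per-plate cutoff, the mean activation of sample wells on that plate plus 3 SD, cut at about 8% in these data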
Myeloid diff MLP: induction of myeloid progenitor differentiation, primary screen, cell-based, flow cytometry, MLPCN library; ER-HoxA9 myeloid progenitors, lysozyme-GFP differentiation; calls only at 10 µM; hit rate 1% among 360,000; AID 624256, 2012;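 active = normalized GFP-positive differentiation at or above the plate's own cutoff, the solvent-only control mean plus 3 SD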;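 note: cells exposed to compound for four days before flow analysis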
EBI2 antag: EBI2 receptor antagonists, beta-arrestin recruitment, primary screen, cell-based, luminescence, 7a,25-OHC stimulation, uHTS; AID 651636, 2012; hit rate 0.81% among 360,000; 7a,25-OHC stimulated; G-protein coupled receptor 183 (Homo sapiens), P32249; inhibition, % at 5 µM; in the data active = inhibition above about 38%;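 note: enzyme fragment complementation signal reports receptor beta-arrestin coupling in cells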
Granule exo inh: LAMP-1 surface exposure blockers, TALL-104 cells – cell-based, flow cytometry, MLPCN library, primary screen | TALL-104 LAMP-1 surface exposure; cells stimulated with thapsigargin and PMA | inhibition, % at 10 µM | hit rate 0.66% among 360,000;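 active = inhibition above about 55%, limit read from the data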
MC4R barr conf: MC4R beta-arrestin agonists, retest, confirmation, cell-based, luminescence, U2OS | U2OS MC4R beta-arrestin recruitment; scaled DMSO 0%, Melanotan II 100% | hit rate 31% among 2,400 | AID 602192, 2012 | shares compounds with MC4R ag barr | activation, % at 8.9 µM;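 active = mean activation across replicates above the hit cutoff set in the earlier primary screen, cut at about 8% in these data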
MOR DOR agonist: agonists of MOR-DOR heterodimerization, counter-screen for MC4R biased agonist project, cell-based, luminescence; shares compounds with MC4R ag barr; U2OS PathHunter beta-arrestin, beta-gal luminescence; percent of deltorphin B response, DMSO zero; activation, % at 9.2 µM; hit rate 5.8% among 2,400; AID 602194, 2012;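 active = mean activation across replicates exceeds the hit threshold derived in the earlier primary screen, cut at about 18% in these data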
Target sequence (P35372 whole entry, looked up): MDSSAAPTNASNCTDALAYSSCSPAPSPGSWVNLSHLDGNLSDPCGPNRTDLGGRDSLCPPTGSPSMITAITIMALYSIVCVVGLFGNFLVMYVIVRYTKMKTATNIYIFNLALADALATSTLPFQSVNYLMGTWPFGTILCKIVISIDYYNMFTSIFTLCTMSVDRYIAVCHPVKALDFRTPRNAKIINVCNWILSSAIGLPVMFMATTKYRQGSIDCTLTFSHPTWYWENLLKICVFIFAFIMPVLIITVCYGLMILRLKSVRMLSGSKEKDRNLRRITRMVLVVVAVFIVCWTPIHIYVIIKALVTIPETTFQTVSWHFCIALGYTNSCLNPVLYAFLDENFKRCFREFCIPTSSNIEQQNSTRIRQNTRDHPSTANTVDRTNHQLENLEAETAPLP
Target sequence (P41143 whole entry, looked up): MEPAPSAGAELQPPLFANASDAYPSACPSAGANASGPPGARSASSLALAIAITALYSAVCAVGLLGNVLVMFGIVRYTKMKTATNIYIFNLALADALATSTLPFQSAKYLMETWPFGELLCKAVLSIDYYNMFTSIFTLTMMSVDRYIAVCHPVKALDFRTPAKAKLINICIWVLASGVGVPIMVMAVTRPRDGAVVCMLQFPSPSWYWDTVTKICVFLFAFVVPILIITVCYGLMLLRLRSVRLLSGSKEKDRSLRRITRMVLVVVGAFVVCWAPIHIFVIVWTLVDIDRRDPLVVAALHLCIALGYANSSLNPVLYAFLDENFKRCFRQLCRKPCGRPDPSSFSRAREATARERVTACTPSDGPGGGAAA
A number is an active result; . = inactive; ? = inconclusive; / = no result given. Compounds with a hit are over-represented: about 3.7% of the library has one in this group of screens.

SMILES | MC4R antag cAMP | MC4R ag barr | Myeloid diff MLP | EBI2 antag | Granule exo inh | MC4R barr conf | MOR DOR agonist
CC1CCCN(S(=O)(=O)c2ccc(NC(=O)Cn3nnc(-c4ccccc4F)n3)cc2)C1 (centres undefined) | . | . | . | . | . | / | /
Cc1cc(C)nc(N(C#N)Cc2ccc(Cl)cc2)n1 | . | . | . | . | . | / | /
O=C(NCCCN1CCCC1=O)C(=O)NCC1OCCCN1S(=O)(=O)c1cc(F)ccc1F (centres undefined) | . | . | . | . | . | / | /
O=C(COc1ccccc1)Nc1nc(-c2cccnc2)cs1 | . | . | . | . | . | / | /
Cc1cc(-n2c(SCC(=O)Nc3ccc(F)c(F)c3)nc3n[nH]c(C)c3c2=N)ccc1Cl | . | . | . | . | . | / | /
CCCS(=O)(=O)NC(=O)C1(C)CCN(C(=O)/C=C/c2ccccc2)C1 (centres undefined) | . | . | . | . | . | / | /
COc1cccc(-c2c(-c3cc(OC)cc(OC)c3)n(C)c3ccc(-c4cccc5[nH]ccc45)cc23)c1 | . | . | . | . | . | / | /
C=C(C)c1cccc(C(C)(C)NC(=O)N(Cc2ccccc2)Cc2ccco2)c1 | . | 17 | . | . | . | . | .
Cc1cc(NC(=O)c2cncc(Br)c2)ccc1NC(=O)c1cc2ccccc2o1 | . | 10 | . | . | . | 17 | .
CCC(=O)N1CCCC(C(=O)c2ccc(-c3ccccc3)cc2)C1 (centres undefined) | . | . | . | . | . | / | /
NC(=S)N/N=C/c1c[nH]c2ccccc12 | . | . | . | . | . | / | /
COc1ccc(OCCOC(=O)Nc2ccccc2)cc1 | . | . | . | . | . | / | /
C(=C\c1ccccc1)/CN1CCN(C(c2cc3ccccc3o2)c2nnnn2-c2ccc3c(c2)OCCO3)CC1 (centres undefined) | / | / | . | . | . | / | /
CC1CCC(C(C)C)C(OC(=O)C[n+]2cc(-c3ccc(Cl)cc3)n3c2CCCCC3)C1 (centres undefined) | . | 34.2 | . | . | . | 24.6 | .
O=C(COc1ccc(F)cc1Br)N1CCN(S(=O)(=O)/C=C/c2ccccc2)CC1 | . | . | . | . | . | / | /
COc1ccc(CNCCc2ccc(Cl)cc2)cc1OCc1ccccc1 | . | 16 | . | . | . | 24 | .
CCOC(=O)C1=C(c2ccccc2)NC(=O)NC1c1cc(Cl)c(O)c(OC)c1 (centres undefined) | . | . | . | . | . | / | /
CCCCCCCCCCn1c2c(c(=N)c3c1CCC3)CCC2 | . | 17.4 | ? | . | . | 10.9 | 19.3
COc1ccccc1OCC(=O)Nc1ccc(NC(=O)COc2ccccc2OC)cc1 | . | 18.4 | . | . | . | 23.2 | .
O=C(OCc1ccccc1)/C(=C/c1cccc2ccccc12)NC(=O)c1ccccc1 | . | 14 | . | . | . | . | .
COc1ccc(N2CCN(S(=O)(=O)c3ccc(OC)c(C(=O)N4CCCC4)c3)CC2)cc1 | . | . | . | . | . | / | /
Cc1n[nH]c(=S)n1/N=C/c1ccccc1OCc1ccc(Cl)cc1Cl | . | 19 | . | . | . | 16 | .
CCC(C)NC(=O)CN1C(=O)c2cccc3cccc1c23 (centres undefined) | . | . | . | . | . | / | /
Oc1oc(-c2ccccc2Br)nc1C=Nc1ccc(Br)cn1 | . | 21 | . | . | . | 10 | .
O=C(c1ccc(Br)cc1)N1CCN(c2ccccn2)CC1 | . | . | . | . | . | / | /
CCOc1ccc(Nc2oc(-c3cccs3)nc2C#N)cc1 | . | 18 | . | . | . | . | .
CN1C(C(=O)NCC2CC2)CC2Cn3c(nc4cc(Cl)c(Cl)cc43)C21 (centres undefined) | . | . | . | . | . | / | /
O=S(=O)(Nc1ccc(-c2ccccc2)cc1)c1ccccc1 | . | 14 | . | . | . | . | .
Cc1ccc(COC(=O)Cc2coc3cc(O)ccc23)cc1 | . | 9.9 | . | . | . | . | .
CCCCN(C)c1c(C)nc2ccc(C(=O)NCCCn3ccnc3)cn12 | . | . | . | . | . | / | /
